# Screens deposited in PubChem by several laboratories.
# CaV13 FRET inh: Primary screen for inhibitors of IQ motif and Ca2+-dependent inactivation inhibitor domain binding in CACNA1D, Förster resonance energy transfer in living cells, …; HEK cells, CFP/YFP FRET ICDI-IQ, plate reader, 10 min; percent FRET-ratio fall versus neutral wells; inhibition, % at 12.3 µM; 0.098% of 340,000 active;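 active = mean replicate inhibition of at least 30% and at least 1% of replicates passing that level; inconclusive = only one of the two criteria is met; inactive = neither criterion is met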;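 also: 0% = median of the neutral control wells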
# LGR2 antag: inhibitors of bursicon-induced LGR2 CRE-luciferase signal, primary screen, cell-based, HEK293, CRE-luciferase reporter, bursicon stimulation; inhibition, % at 9.99 µM; bursicon-stimulated, 4 h; Drosophila bursicon receptor LGR2 (rickets); 0.35% of 380,000 active; AID 720647, 2013;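 active = drop in luminescence signal, shown as inhibition above about 50% in the replicate tests, limit read from the data, passing the limit was not always enough; inconclusive = probably only some replicates passing the limit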;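 also: agonist challenge used bursicon conditioned medium at about half maximal strength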
# TWEAK Fn14 block: inhibitors of TWEAK-Fn14 signaling, primary screen, luciferase reporter cells, uHTS. TWEAK-stimulated Fn14 reporter cells, luciferase luminescence, 8 h. 2% of 360,000 active. inhibition, % at 10 µM; in the data active = inhibition above about 50%
# TROY signal inh: inhibitors of TROY-driven NF-kB signaling, primary screen, Q293 LMP1-TROYcd cells, NF-kB luciferase, uHTS; Q293 LMP1-TROYcd NF-kB luciferase reporter, 4 h; inhibition, % at 10 µM; 0.98% of 360,000 active; AID 1347056, 2019;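 active = compounds whose plate-normalised and pattern-corrected inhibition of the luciferase reporter signal at the single screening dose is 50% or more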
# XiGFP reactiv: activators of inactive X chromosome reactivation, primary screen, imaging, XiGFP fibroblasts, GFP high-content imaging, set 2; XiGFP mouse fibroblasts, % GFP-positive cells imaging, 3 d; cells co-treated with 5-aza-dC sensitizer; scaled so ellipticine positive control = 100%; activation, % at 7.58 µM; 0.055% of 360,000 active;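 active = mean normalized replicate activation at least 10% and every replicate at or above 10%; inconclusive = only one of the two criteria met; inactive = mean below 10% and not all replicates reach 10%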;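 also: 0% = median of on-plate neutral control wells and 100% = ellipticine 6 µM median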
#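 material = 68-5-11 XiGFP fibroblast line | medium = DMEM plus 5-aza-dC sensitizer | schedule = 3 days compound exposure | benchmarks = positive control ellipticine, 6 µM final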
# * hit, by the source's call; ? = inconclusive; / = no result given; + = active, no number. Compounds with a hit are over-represented: about 2% of the library has one in this group of screens.
SMILES,CaV13 FRET inh,LGR2 antag,TWEAK Fn14 block,TROY signal inh,XiGFP reactiv
CCCNC(=O)N(C)C[C@@H]1Oc2cc(-c3ccccc3F)ccc2S(=O)(=O)N([C@@H](C)CO)C[C@@H]1C,/,-3,/,/,2
O=C(Nc1ccc2c(c1)OCCO2)C(c1ccnc2ccccc12)N1CCN(c2ccc(C(F)(F)F)cn2)CC1 (configuration not stated),-5,-2,89*,69*,1
O=C(C[C@@H]1CC[C@@H](NS(=O)(=O)c2ccc(F)cc2)[C@H](CO)O1)NC1CCCCC1,/,-13,/,/,0
Cc1nc([N+](=O)[O-])c(Br)n1Cc1ccc(Cl)c(Cl)c1,-6,22,81*,31,2
COc1ccc(N=Nc2ccc3ccccc3c2)c(O)c1,-6,60*,81*,63*,0
Nc1[nH]n(-c2ccccc2)c(=O)c1N=Nc1ccc2c(c1)OCCO2,-6,36,68*,51*,0
CC(=O)c1cccc(NC(=O)c2ccc(N(Cc3ccccc3C)S(C)(=O)=O)cc2)c1,0,8,32,-3,/
CCc1ccc(N2CC(C(=O)Nc3ccc4c(c3)OCCO4)CC2=O)cc1 (configuration not stated),-4,13,51*,55*,0
CCOc1ccc(NC(=O)NCCCN2CCCC2)cc1,/,-7,90*,-7,/
C[C@@H]1CCCCO[C@H](CN(C)Cc2ccc(C(=O)O)cc2)[C@@H](C)CN([C@@H](C)CO)C(=O)c2cc(NS(=O)(=O)c3cccs3)ccc2O1,/,-5,/,/,0
CC(C)[C@H](NS(=O)(=O)c1ccccc1)C(=O)OCC(=O)N1N=C(c2ccc(Cl)cc2)CC1c1ccco1 (some centres not stated),/,-6,56*,39,0
O=C(/C=C/c1cnc2ccccc2n1)NC12CC3CC(CC(C3)C1)C2,-8,34,73*,71*,/
COc1cccc(-c2ccc3ncnc(NCc4cccnc4)c3c2)c1,-3,12,74*,45,0
CC(C)C#Cc1cnc2c(c1)C(=O)N([C@@H](C)CO)C[C@H](C)[C@H](CN(C)Cc1ccccn1)O2,/,-7,/,/,0
Cc1cc(N2CCN(S(=O)(=O)c3ccc(Cl)c(Cl)c3)CC2)c2ccccc2n1,-5,-7,15,20,0
Cc1nc(/C=C/c2ccccc2)[nH]c(=O)c1-c1ccccc1,-9,-18,64*,-5,/
O=C(NC(=S)Nc1cccc(Cl)c1N1CCCCC1)c1ccc2c(c1)OCCO2,-4,-15,71*,70*,0
CCOC(=O)c1c(C)nc2c3ccccc3ccn12,-4,/,12,-88,/
Cc1noc(C)c1S(=O)(=O)N(C)C[C@@H]1Oc2ccc(NC(=O)Nc3ccccc3)cc2CC(=O)N([C@H](C)CO)C[C@H]1C,/,6,/,/,0
CCCNC(=O)Nc1ccc2c(c1)C(=O)N(C)C[C@H](OC)[C@@H](C)CN(C(=O)C1CC1)[C@H](C)CO2,/,4,/,/,0
O=C(COC(=O)c1ccccc1NCCO)NCC1CCCCC1,-6,-28,50*,24,0
N/C(=N\OC(=O)c1ccc(Cl)cc1)c1ccn[nH]1,/,?,51*,39,0
COc1cc(/C=N/NC(=O)Cc2ccccc2)ccc1Oc1ccc([N+](=O)[O-])cc1[N+](=O)[O-],-19,1,52*,21,0
CCCN1C(=O)c2cc(C(=O)NC3CCCCCC3)ccc2C1O (configuration not stated),-2,-37,4,6,0
CC(C)NC(=O)N1CC2(C1)[C@@H](c1ccccc1)[C@@H](CO)N2C(=O)c1ccccn1,/,10,/,/,0
SMILES,CaV13 FRET inh,LGR2 antag,TWEAK Fn14 block,TROY signal inh,XiGFP reactiv
O=S(=O)(Nc1c(F)cccc1F)c1ccc(Cl)nc1,-2,-5,10,86*,0
O=C(Nc1cccc(Cl)c1)N1C[C@H]2[C@@H](c3ccccc31)[C@H](CO)N2Cc1ccccc1Cl,/,6,/,/,0
COc1ccccc1C(=O)Nc1nnc(SCC(=O)NCc2ccco2)s1,/,/,36,3,/
CC(C)(C)c1ccc(/C=N/N2C(=O)CSC2=S)cc1,-3,-5,68*,38,0
COc1ccc(CN(C)C[C@H]2OCCCC[C@H](C)Oc3ccc(NC(=O)CCC(F)(F)F)cc3C(=O)N([C@H](C)CO)C[C@@H]2C)cc1,/,-3,/,/,0
C[C@H]1CN([C@@H](C)CO)C(=O)c2cc(NS(=O)(=O)c3ccccc3)ccc2O[C@@H]1CN(C)S(=O)(=O)c1cccs1,/,-21,/,/,0
CCOC(=O)c1c(C)oc2c1c(C(c1cccnc1)N1CCOCC1)c(O)c1ccccc12 (configuration not stated),/,/,98*,-9,/
C[C@H](CO)N1C[C@H](C)[C@@H](CN(C)C(=O)NC2CCCCC2)OCCCC[C@H](C)Oc2ccc(NC(=O)Nc3cccc4ccccc34)cc2C1=O,/,22,/,/,0
O=C(COc1ccc(Br)cc1Cl)NC(=S)Nc1ccccn1,/,-20,64*,69*,0
Nc1nc(-c2cc(O)ccc2[N+](=O)[O-])cc(-c2ccccc2)c1[N+](=O)[O-],+,18,20,12,0
CCC(C)NC(=O)c1c(N)n(/N=C/c2cccnc2)c2nc3ccccc3nc12 (configuration not stated),-7,/,51*,-15,/
COc1cccc(N2CC(=O)Nc3c(oc4nc(-c5ccccc5)cc(C)c34)C2=O)c1,-5,5,41,71*,0
Clc1ccc(-c2nnc(CSc3nnc(-c4cccs4)n3Cc3ccccc3)o2)cc1,-3,20,64*,48,0
CCc1ccc(Nc2n[n+](-c3ccccc3)c(-c3ccc(N(CC)CC)cc3)s2)cc1,-5,8,43,30,-1
COc1cccc(NC(=O)c2ccc3c(c2)OCCO3)c1,-7,44,57*,24,1
Cc1noc(C)c1C(=O)N1CCCc2ccccc21,/,4,4,-17,/
O=C(C=C=Nc1ccccc1)C(=O)N=C=Cc1ccccc1,-27,21,86*,51*,0
CNC(=O)C[C@H]1CC[C@@H]2[C@H](COC[C@@H](O)CN2Cc2ccncc2)O1,/,15,/,/,0
COc1ccc(C(=O)N/N=C/c2cccc3cccnc23)cc1,/,/,105*,/,/
COc1ccc2c3c(n(C)c2c1)[C@H](CO)N(C(=O)c1cnccn1)CC31CN(C(=O)c2ccncc2)C1,/,3,/,/,0
O=C(Nc1sc2c(c1C(=O)O)CCCC2)c1cccs1,-5,/,31,-35,/
COc1ccc(C(=O)Nc2nnc(SCC(=O)NC3CCCC3)s2)c(OC)c1,/,-42,74*,-25,0
CC(C)(C)c1ccc(-n2nc(C#N)c(Cl)cc2=O)cc1,-4,101*,105*,89*,0
CC[C@@]1(O)C(=O)OCc2c1cc1n(c2=O)Cc2cc3c(CN(C)C)c(O)ccc3nc2-1,-51,97*,33,79*,3
O=C(O)c1cc(-c2ccc3c(c2)OCO3)nc2ccc(Cl)cc12,/,19,-17,-54,0
O=C(Nc1ccc2c(c1)OCO2)C1CC(=O)N(c2ccc3c(c2)OCCO3)C1 (configuration not stated),-2,8,30,3,0
O=C1N=C(N2CCCC2)S/C1=C\C=C\c1ccccc1,2,/,77*,72*,0
NC(=O)c1ccc(NC(=O)c2ccc(COc3ccccc3Br)cc2)cc1,-4,-20,-15,-41,0
